Laboratory results as given in publication PMC10013843 (Molecular psychiatry, 2022).

Assays:
mGluR3 = mGluR3 (Homo sapiens, UniProt Q14832); assay: [^3H]LY341495 competition binding, recombinant receptor membranes; conditions: membranes expressing human recombinant mGluR3
>30,000 proteins = assay: Collective screening and target deconvolution; format: binding
[1] = biological target: Neurokinin receptor (NK1) (Homo sapiens, UniProt P25103); assay: Receptor and enzyme competitive screen; format: binding; conditions: 10 μM
Method in brief: (§1)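 In an outsourced panel, membranes from stable cell lines expressing each receptor or enzyme were incubated with the target's radioligand, with or without test compound at 100 nM or 10 μM. A reference compound ran concurrently, and a specific agonist or antagonist defined nonspecific binding. Bound ligand was collected by vacuum filtration through presoaked glass-fibre filters, washed with ice-cold buffer and counted by scintillation.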

[2] = biological target: tropomyosin receptor kinase B (TrkB) (Homo sapiens, UniProt Q16620); assay: Screening and target deconvolution experiments; format: binding
rats [3] = assay: [^18F]-FDG PET brain metabolic mapping; format: in vivo, rat; conditions: 10 mg/kg i.v. infusion in 40 min
Method in brief: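 Rats were handling- and arena-habituated and fasted 16 h. Awake in an open field, they received a continuous IV infusion of buffered saline (n = 4) or test compound (10 mg/kg over 40 min, n = 5). Ten min after infusion start, [18F]-FDG (13 MBq) was given IP. Rats were anesthetized 30 min later and brains PET-scanned. SUVR images used whole brain as reference, analysed voxel-wise and by atlas-based ROIs.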

mGluR2 = mGluR2 (Homo sapiens, UniProt Q14416); assay: [^3H]LY341495 competition binding, recombinant receptor membranes; conditions: membranes expressing human recombinant mGluR2
[4] = system: >80 receptor and enzymatic binding sites; assay: Receptor and enzyme competitive screen; conditions: 100 nM
Method in brief: as §1

mice = conditions: cited from earlier work
[5] = after i.p. injection of antidepressant-relevant doses in mice; cited from earlier work
[6] = system: cDNA libraries derived from human adult brain, human lung cancer cells, and human placenta; assay: Yeast 3-hybrid screen, human cDNA libraries; conditions: lung cancer cell and placenta libraries
mGluR5 = mGluR5 (Homo sapiens, UniProt P41594); assay: mGluR functional assay; format: biochemical
[7] = biological target: delta-opioid receptor (DOR; OPRD1) (Homo sapiens, UniProt P41143); assay: cAMP BRET; format: cell-based; conditions: HEK-293 cells, up to a concentration of 1 mM
Method in brief: (§2)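 HEK-293 cells (DMEM, 10% FBS, 37°C/5% CO2) were PEI-transfected with 5 μg untagged MOR, KOR or DOR plus 5 μg CAMYEL cAMP biosensor and used 48 h later. Cells were suspended in DPBS with 100 μM metabisulfite and 5.5 mM glucose and kept 45 min in the dark. Forskolin (10 μM) was added for 5 min, then coelenterazine H (5 μM) for 5 min, then compound. BRET (535/475 nm) was read 5 min later, forskolin-only background subtracted, and expressed as % of each receptor's maximum. Triplicates; 3–6 experiments for EC50/Emax.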

opioid receptors = conditions: cited from earlier work
NMDA receptors = assay: [^3H]MK-801 competition binding, rat brain membranes
mGluR8 = mGluR8 (Homo sapiens, UniProt O00222); assay: mGluR functional assay; format: biochemical
rats [8] = assay: Intravenous self-administration; format: in vivo, rat
Method in brief: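 Male rats had jugular catheters placed under isoflurane and recovered 6–8 days. They were food-restricted (18–20 g/day) on a reverse 12-h cycle. For training (n = 14), rats self-administered test compound at 0.5 mg/kg/infusion IV, FR1 with 20-s timeout, for 16 days. For dose-response (n = 8/condition), unit doses of 0.125, 0.25, 0.5 or 1.0 mg/kg/infusion were given in randomized sequence, 1 h/day for 8 days. Read-out was infusions earned.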

mGluR2/3 = assay: mGluR functional assay; format: biochemical
MOR (OPRM1) = MOR (OPRM1) (Homo sapiens, UniProt P35372); assay: cAMP BRET; format: cell-based; conditions: HEK-293 cells, up to a concentration of 1 mM
Method in brief: as §2

Chain of delta-opioid receptor (DOR; OPRD1) (P41143 whole entry): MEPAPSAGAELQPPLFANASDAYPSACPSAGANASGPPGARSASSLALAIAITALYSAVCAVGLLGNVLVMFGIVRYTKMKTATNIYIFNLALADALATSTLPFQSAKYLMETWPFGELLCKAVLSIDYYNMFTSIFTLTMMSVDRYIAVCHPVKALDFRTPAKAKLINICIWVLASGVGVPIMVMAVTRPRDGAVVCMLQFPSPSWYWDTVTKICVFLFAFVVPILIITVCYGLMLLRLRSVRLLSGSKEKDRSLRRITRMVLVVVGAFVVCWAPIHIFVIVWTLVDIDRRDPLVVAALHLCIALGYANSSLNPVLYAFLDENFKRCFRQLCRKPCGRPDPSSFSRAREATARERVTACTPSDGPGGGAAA
Chain of MOR (OPRM1) (P35372 whole entry): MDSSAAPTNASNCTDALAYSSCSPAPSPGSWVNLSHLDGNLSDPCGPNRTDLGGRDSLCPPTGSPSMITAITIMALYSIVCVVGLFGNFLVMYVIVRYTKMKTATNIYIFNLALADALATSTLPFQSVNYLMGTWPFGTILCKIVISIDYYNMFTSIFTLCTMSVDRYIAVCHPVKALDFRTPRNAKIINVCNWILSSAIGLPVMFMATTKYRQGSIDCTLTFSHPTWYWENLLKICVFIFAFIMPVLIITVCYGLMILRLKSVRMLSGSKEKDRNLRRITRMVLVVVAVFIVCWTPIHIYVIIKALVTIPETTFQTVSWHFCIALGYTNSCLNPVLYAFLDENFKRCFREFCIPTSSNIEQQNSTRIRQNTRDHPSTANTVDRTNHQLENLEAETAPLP
Chain of mGluR2 (Q14416 19-872): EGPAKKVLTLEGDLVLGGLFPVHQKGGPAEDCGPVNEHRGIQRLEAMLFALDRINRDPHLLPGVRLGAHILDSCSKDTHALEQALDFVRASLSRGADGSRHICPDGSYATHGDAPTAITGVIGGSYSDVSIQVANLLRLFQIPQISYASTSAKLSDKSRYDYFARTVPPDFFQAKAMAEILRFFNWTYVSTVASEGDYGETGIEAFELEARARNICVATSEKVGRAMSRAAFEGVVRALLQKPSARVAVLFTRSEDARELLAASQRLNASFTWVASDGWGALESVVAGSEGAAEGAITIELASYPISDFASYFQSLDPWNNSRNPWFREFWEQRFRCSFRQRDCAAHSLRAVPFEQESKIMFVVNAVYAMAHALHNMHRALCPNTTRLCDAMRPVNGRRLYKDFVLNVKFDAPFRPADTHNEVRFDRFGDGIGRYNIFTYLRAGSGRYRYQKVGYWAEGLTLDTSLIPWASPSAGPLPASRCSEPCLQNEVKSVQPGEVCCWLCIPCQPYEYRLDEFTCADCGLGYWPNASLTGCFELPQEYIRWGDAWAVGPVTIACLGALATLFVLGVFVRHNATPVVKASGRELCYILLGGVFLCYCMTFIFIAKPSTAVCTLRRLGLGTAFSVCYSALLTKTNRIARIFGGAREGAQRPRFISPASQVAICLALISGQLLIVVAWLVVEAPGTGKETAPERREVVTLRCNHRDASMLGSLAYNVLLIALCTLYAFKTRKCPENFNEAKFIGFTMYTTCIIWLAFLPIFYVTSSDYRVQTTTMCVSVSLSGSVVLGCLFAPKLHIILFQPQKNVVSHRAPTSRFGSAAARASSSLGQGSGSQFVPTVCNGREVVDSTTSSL
Chain of mGluR3 (Q14832 23-879): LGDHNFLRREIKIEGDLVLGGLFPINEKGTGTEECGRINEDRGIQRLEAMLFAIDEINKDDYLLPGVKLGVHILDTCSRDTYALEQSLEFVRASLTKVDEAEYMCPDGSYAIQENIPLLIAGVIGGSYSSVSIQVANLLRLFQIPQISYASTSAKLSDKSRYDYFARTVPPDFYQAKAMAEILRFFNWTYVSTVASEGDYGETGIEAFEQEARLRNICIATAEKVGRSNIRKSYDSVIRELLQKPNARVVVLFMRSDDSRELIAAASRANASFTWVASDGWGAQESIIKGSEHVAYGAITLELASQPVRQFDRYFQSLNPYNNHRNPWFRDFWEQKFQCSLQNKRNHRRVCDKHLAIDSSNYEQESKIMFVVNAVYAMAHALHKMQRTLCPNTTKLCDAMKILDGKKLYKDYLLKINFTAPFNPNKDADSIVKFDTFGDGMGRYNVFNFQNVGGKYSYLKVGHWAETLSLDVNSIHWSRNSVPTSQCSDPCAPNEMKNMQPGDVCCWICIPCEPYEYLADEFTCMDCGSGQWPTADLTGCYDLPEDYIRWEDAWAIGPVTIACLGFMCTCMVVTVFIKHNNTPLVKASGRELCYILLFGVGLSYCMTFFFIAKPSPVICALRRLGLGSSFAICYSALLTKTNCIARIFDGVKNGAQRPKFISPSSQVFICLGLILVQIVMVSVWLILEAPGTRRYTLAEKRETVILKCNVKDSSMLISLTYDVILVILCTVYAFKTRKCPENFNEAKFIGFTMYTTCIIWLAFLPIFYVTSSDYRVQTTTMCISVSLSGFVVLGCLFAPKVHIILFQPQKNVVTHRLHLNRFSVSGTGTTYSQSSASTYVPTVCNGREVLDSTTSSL
Chain of mGluR8 (O00222 34-908, species assumed): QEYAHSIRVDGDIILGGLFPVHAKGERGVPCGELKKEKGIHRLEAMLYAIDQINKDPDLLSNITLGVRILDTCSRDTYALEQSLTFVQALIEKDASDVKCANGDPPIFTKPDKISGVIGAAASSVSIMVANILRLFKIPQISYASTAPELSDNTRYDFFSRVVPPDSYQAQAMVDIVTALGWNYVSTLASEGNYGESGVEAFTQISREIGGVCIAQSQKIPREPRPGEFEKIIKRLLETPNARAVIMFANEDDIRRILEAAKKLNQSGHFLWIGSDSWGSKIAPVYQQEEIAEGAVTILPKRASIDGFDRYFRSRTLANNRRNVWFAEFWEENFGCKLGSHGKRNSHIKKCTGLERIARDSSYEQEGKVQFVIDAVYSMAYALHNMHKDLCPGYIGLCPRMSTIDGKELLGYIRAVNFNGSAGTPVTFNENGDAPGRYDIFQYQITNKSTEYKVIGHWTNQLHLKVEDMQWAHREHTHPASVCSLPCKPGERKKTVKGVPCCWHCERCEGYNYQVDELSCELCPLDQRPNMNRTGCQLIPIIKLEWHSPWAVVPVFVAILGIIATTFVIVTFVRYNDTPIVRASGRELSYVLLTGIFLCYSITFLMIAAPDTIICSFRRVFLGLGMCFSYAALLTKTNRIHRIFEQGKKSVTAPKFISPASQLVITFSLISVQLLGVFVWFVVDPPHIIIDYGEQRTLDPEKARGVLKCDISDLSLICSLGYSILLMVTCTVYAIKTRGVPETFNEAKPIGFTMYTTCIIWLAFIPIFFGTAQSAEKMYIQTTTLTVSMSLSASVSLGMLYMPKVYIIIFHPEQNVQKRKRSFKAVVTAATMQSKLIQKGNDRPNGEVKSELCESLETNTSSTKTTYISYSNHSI
Chain of tropomyosin receptor kinase B (TrkB) (Q16620 32-822): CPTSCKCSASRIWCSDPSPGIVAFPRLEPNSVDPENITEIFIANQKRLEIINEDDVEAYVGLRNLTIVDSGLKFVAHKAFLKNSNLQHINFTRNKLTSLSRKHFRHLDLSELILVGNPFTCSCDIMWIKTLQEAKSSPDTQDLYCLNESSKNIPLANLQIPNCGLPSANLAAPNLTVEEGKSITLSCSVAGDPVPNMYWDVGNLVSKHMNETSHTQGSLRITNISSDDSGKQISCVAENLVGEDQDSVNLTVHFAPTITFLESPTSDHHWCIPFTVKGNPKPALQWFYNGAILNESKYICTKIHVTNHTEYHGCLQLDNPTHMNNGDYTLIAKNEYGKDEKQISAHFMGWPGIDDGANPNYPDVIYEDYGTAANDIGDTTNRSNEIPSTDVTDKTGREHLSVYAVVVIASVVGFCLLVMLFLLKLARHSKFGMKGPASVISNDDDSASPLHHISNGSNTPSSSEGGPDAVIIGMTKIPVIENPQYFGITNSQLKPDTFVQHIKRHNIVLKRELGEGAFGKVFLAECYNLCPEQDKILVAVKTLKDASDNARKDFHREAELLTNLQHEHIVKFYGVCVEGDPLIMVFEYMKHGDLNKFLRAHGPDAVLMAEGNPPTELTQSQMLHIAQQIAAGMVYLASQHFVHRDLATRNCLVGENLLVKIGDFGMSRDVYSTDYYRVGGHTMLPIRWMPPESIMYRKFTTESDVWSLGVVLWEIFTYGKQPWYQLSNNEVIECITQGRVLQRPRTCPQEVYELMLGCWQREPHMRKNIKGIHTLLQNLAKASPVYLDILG
Chain of Neurokinin receptor (NK1) (P25103 whole entry): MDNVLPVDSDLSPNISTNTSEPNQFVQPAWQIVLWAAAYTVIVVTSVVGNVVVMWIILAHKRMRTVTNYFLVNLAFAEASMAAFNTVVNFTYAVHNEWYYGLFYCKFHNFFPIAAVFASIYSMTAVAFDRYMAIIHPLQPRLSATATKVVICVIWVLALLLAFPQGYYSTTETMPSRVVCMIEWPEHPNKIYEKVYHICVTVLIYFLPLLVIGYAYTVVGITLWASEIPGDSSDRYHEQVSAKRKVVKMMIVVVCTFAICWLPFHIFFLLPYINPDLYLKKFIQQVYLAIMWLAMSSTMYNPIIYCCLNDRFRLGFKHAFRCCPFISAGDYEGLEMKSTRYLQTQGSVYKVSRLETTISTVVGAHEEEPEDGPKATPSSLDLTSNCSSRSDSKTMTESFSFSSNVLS

## N[C@@]1(c2ccccc2Cl)CCC[C@@H](O)C1=O [(2R,6R)-HNK, (2R,6R)-hydroxynorketamine]
mGluR3
  displacement of [^3H]LY341475: failed to displace
>30,000 proteins
  direct protein interactions, all screens together: failed to identify any (2R,6R)-HNK-protein interactions
[1]
  binding of Substance P to NK1 in screen: increases binding of Substance P
[2]
  interaction with TrkB: failed to interact
Rats [3]
  metabolic activity in the PFC: did not see any metabolic activity
  regional metabolic connectivity profile: closely resembled the saline condition
Rats [3]; insula, nucleus accumbens, globus pallidus, thalamus, cortices, cerebellum
  brain metabolic activity ([^18F]-FDG uptake), voxel-wise analysis: mild but significant increase
Rats [3]; vs saline
  FDG uptake in the nucleus accumbens, ROI-based: ~ 10 % increase
mGluR2
  displacement of [^3H]LY341475: failed to displace
[4]
  hits in competitive screen: No hits
mice
  pain reduction after naloxone pretreatment: not blocked by naloxone pretreatment
[5]
  maximum extracellular concentration in the hippocampus: ~ 8 μM
[6]
  high-confidence (2R,6R)-HNK-protein interactions: did not identify any positive high-confidence (2R,6R)-HNK-protein interactions
mGluR5
  effect in functional assay at mGluR5: no effects
[7]
  cAMP response (inhibition of cAMP accumulation): did not induce any cAMP response
Opioid receptors
  functional properties at opioid receptors: inverse agonist properties
NMDA receptors; concentrations up to 100 μM
  displacement of [^3H]MK-801 (NMDAR binding): no displacement
NMDA receptors; rat brain membranes
  displacement of [^3H]MK801 binding: failed to displace
mGluR8
  effect in functional assay at mGluR8: no effects
Rats [8]; male rats, 0.5 mg/kg/inf IV, FR1, 20-s timeout, 16 days
  self-administration training: not a reliable reinforcer
Rats [8]; rats, unit doses 0.125, 0.25, or 1 mg/kg/inf
  self-administration dose-response: did not respond
mGluR2/3
  functional responses at mGluR2/3: did not affect
MOR (OPRM1)
  cAMP response (inhibition of cAMP accumulation): did not induce any cAMP response
